These results are taken from ChEMBL document CHEMBL1144020, “Development of prodrug 4-chloro-3-(5-methyl-3-{[4-(2-pyrrolidin-1-ylethoxy)phenyl]amino}-1,2,4-benzotriazin-7-yl)phenyl benzoate (TG100801): a topically administered therapeutic candidate in clinical trials for the treatment of age-related macular degeneration” (J Med Chem, 2008).

What is called IC50 is the concentration needed to halve the response being measured. By Tmax is commonly meant the time from dosing to the highest level. A word on the Cmax: it is the peak of the concentration-time curve. A word on the AUC(0-t): it is the area under the concentration-time curve up to a stated or last time point. The term AUC denotes the area under the concentration-time curve, a measure of exposure.

The target in data set [1] is Proto-oncogene tyrosine-protein kinase Src (Homo sapiens, UniProt P12931). Kind of data set: Inhibition of Src.
Chain of Proto-oncogene tyrosine-protein kinase Src (P12931 2-536 limits assumed): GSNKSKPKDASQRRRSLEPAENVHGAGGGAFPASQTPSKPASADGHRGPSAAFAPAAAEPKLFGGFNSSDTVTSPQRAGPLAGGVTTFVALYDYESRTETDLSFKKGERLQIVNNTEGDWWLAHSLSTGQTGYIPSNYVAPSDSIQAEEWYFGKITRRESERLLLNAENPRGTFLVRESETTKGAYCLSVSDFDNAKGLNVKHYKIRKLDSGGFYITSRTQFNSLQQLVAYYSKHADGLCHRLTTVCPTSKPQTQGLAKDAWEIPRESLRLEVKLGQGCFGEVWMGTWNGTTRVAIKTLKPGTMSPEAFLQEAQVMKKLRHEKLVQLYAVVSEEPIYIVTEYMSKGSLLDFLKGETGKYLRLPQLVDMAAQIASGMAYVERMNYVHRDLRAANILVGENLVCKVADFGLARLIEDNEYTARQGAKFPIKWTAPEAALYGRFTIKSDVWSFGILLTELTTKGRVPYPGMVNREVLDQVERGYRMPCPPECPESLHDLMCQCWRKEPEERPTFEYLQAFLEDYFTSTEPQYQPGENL
The target in data set [2] is Vascular endothelial growth factor receptor 2 (Homo sapiens, UniProt P35968). Kind of data set: Inhibition of VEGFR2.
Chain of Vascular endothelial growth factor receptor 2 (P35968 whole entry): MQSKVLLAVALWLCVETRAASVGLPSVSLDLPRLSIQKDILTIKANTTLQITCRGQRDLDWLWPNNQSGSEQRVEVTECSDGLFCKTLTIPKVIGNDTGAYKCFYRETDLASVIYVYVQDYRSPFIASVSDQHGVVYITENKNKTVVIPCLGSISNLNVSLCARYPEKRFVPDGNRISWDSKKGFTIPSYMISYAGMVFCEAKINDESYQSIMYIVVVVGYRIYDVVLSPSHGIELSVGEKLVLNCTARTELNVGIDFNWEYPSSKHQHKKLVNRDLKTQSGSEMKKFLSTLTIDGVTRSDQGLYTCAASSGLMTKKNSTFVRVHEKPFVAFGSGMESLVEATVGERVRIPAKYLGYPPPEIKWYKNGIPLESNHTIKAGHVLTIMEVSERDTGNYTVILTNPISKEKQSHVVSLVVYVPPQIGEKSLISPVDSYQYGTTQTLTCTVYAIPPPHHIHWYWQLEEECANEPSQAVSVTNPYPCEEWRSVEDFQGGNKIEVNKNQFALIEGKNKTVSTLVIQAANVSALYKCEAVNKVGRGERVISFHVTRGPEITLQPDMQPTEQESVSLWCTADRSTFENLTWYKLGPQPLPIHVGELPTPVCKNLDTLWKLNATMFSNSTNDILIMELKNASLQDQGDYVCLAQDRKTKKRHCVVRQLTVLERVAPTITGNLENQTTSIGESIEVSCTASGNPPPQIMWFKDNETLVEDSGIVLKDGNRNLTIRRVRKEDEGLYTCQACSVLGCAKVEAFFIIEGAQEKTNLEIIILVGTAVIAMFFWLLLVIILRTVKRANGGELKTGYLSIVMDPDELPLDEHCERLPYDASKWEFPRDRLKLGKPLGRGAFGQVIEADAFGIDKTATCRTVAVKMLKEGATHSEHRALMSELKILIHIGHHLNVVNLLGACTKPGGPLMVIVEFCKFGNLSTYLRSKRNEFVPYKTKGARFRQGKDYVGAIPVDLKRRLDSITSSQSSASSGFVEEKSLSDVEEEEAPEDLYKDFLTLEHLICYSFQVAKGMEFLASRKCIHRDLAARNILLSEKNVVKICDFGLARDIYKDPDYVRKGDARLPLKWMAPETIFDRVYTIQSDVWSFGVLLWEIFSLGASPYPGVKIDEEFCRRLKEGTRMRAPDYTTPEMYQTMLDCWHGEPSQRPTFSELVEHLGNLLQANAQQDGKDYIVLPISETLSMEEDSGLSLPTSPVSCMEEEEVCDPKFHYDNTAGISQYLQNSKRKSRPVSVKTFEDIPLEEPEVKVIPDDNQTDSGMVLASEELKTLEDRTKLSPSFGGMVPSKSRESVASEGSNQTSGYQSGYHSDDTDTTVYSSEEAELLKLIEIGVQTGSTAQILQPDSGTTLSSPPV
For data set [3], the target named is Tyrosine-protein kinase Yes (Homo sapiens, UniProt P07947). Nature of the data set: Inhibition of YES.
Chain of Tyrosine-protein kinase Yes (P07947 whole entry): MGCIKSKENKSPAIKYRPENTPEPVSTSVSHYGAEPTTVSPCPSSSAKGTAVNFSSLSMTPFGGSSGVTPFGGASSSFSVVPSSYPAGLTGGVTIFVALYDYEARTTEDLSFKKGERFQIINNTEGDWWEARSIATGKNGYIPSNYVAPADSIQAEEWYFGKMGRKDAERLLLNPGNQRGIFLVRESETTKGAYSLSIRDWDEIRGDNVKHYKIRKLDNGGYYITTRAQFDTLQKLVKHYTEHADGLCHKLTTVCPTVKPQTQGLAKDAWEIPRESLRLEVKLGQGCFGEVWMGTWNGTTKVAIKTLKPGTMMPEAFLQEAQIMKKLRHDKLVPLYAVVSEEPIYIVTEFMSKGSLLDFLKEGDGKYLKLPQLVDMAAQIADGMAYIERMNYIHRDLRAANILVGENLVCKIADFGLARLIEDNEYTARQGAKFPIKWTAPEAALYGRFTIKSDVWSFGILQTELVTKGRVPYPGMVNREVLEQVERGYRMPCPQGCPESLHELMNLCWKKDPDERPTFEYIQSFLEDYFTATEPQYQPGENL
The nature of data set [4]: Stability at 120 degC after 1 hr. The note with it: read-out: Stability. It counts as physicochemical. In a few lines:
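Prodrugs at 0.5% in 0.5% HPMC/5% dextrose, pH 6.7, in closed vials, autoclaved at 120 °C for 1 h. After cooling, percent remaining was assessed by reverse-phase HPLC with diode-array and ELSD detection.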

Data set [5] in a line: Stability in Dutch-belted rabbit eye assessed as hydrolysis rate. In kind it is ADME, tissue-based, Oryctolagus cuniculus. In a few lines:
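Two Dutch-Belted rabbit eyeballs were homogenized in 1× RIPA buffer. Prodrug (from 1 mg/mL DMSO stock) was added to a final 5 µg/mL and kept at 37 °C, sampled at 0, 0.25, 1, 2 and 6 h. Controls were prodrug in RIPA buffer for 120 min at 37 °C. Supernatants were analyzed by LC/MS/MS for prodrug and released parent phenol.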

Data set [6] is described as follows: Tmax in C57BL/6 mouse retina at 172 nM instilled per eye. In kind it is ADME, organism-based. The note with it: topical or ocular, 172 nM per eye. In outline:
(§1)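 Male C57BL/6 mice got one 10 µL eye drop of prodrug (100 µg, 172 nmol per eye). Composite sampling at 0.5, 1, 3, 7 and 24 h post-instillation. Cornea, retina and pooled sclera/choroid were collected, with plasma at euthanasia. Tissues were homogenized in RIPA and extracted with acetonitrile. Prodrug and parent were measured by LC/MS/MS against matrix standards; AUC by linear trapezoidal rule on means.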

A short description of data set [7]: Cmax in C57BL/6 mouse retina at 172 nM instilled per eye. It counts as ADME, organism-based. Details: dose 172 nM, route ophthalmic. The note with it: topical or ocular, 172 nM per eye. In a few lines:
as §1

Data set [8] in a line: AUC (0 to 24 hrs) in C57BL/6 mouse retina at 172 nM instilled per eye. In kind it is ADME, organism-based. Details: dose 172 nM, time < 24 hr, route ophthalmic. The note with it: topical or ocular, 172 nM per eye. In outline: as §1
The nature of data set [9]: Tmax in C57BL/6 mouse choroid/sclera at 172 nM instilled per eye. It counts as ADME, organism-based. The note with it: topical or ocular, 172 nM per eye. In a few lines: as §1
Data set [10] is described as follows: Cmax in C57BL/6 mouse choroid/sclera at 172 nM instilled per eye. It counts as ADME, organism-based. Details: dose 172 nM, route ophthalmic. The note with it: topical or ocular, 172 nM per eye. In outline:
as §1

The species entered for data set [11] is Mus musculus. Kind of data set: Tmax in C57BL/6 mouse choroid/sclera assessed as 4-chloro-3-{5-methyl-3-[4-(2-pyrrolidin-1-yl-ethoxy)phenylamino]benzo[1,2,4]triazin-7-yl}phenol at 172 nM instilled per eye. It counts as ADME, organism-based. The note with it: in vivo, topical_or_ocular, 0.172 µM. In a few lines:
as §1

Data set [12] is filed under the species Mus musculus. Kind of data set: Cmax in C57BL/6 mouse choroid/sclera assessed as 4-chloro-3-{5-methyl-3-[4-(2-pyrrolidin-1-yl-ethoxy)phenylamino]benzo[1,2,4]triazin-7-yl}phenol at 172 nM instilled per eye. In kind it is ADME, organism-based. Details: dose 172 nM, route ophthalmic. The note with it: in vivo, topical_or_ocular, 0.172 µM. In outline: as §1

Data set [13] is filed under the species Mus musculus. Nature of the data set: AUC (0 to 24 hrs) in C57BL/6 mouse choroid/sclera assessed as 4-chloro-3-{5-methyl-3-[4-(2-pyrrolidin-1-yl-ethoxy)phenylamino]benzo[1,2,4]triazin-7-yl}phenol at 172 nM instilled per eye. In kind it is ADME, organism-based. Details: dose 172 nM, time < 24 hr, route ophthalmic. The note with it: in vivo, topical_or_ocular, 0.172 µM. In a few lines: as §1

The species entered for data set [14] is Mus musculus. Kind of data set: Tmax in C57BL/6 mouse cornea assessed as 4-chloro-3-{5-methyl-3-[4-(2-pyrrolidin-1-yl-ethoxy)phenylamino]benzo[1,2,4]triazin-7-yl}phenol at 172 nM instilled per eye. In kind it is ADME, organism-based. The note with it: in vivo, topical_or_ocular, 0.172 µM. In a few lines: as §1
Data set [15] is filed under the species Mus musculus. Nature of the data set: Cmax in C57BL/6 mouse cornea assessed as 4-chloro-3-{5-methyl-3-[4-(2-pyrrolidin-1-yl-ethoxy)phenylamino]benzo[1,2,4]triazin-7-yl}phenol at 172 nM instilled per eye. It counts as ADME, organism-based. Details: dose 172 nM, route ophthalmic. The note with it: in vivo, topical_or_ocular, 0.172 µM. In a few lines: as §1

Data set [16] is described as follows: AUC (0 to 24 hrs) in C57BL/6 mouse choroid/sclera at 172 nM instilled per eye. It counts as ADME, organism-based. Details: dose 172 nM, time < 24 hr, route ophthalmic. The note with it: topical or ocular, 172 nM per eye. In a few lines:
as §1

Data set [17] can be described thus: Tmax in C57BL/6 mouse cornea at 172 nM instilled per eye. In kind it is ADME, organism-based. The note with it: topical or ocular, 172 nM per eye. In a few lines: as §1
A short description of data set [18]: Cmax in C57BL/6 mouse cornea at 172 nM instilled per eye. It counts as ADME, organism-based. The note with it: topical or ocular, 172 nM per eye. Details: dose 172 nM, route ophthalmic. In a few lines:
as §1

The nature of data set [19]: AUC (0 to 24 hrs) in C57BL/6 mouse cornea at 172 nM instilled per eye. It counts as ADME, organism-based. Details: time < 24 hr, dose 172 nM, route ophthalmic. The note with it: topical or ocular, 172 nM per eye. In outline: as §1
The nature of data set [20]: Plasma concentration in C57BL/6 mouse after 24 hrs. It counts as ADME, organism-based.
For data set [21], the species on record is Mus musculus. Kind of data set: Tmax in C57BL/6 mouse retina assessed as 4-chloro-3-{5-methyl-3-[4-(2-pyrrolidin-1-yl-ethoxy)phenylamino]benzo[1,2,4]triazin-7-yl}phenol at 172 nM instilled per eye. The note with it: in vivo, topical_or_ocular, 0.172 µM. It counts as ADME, organism-based. In a few lines:
as §1

The species entered for data set [22] is Mus musculus. Kind of data set: Cmax in C57BL/6 mouse retina assessed as 4-chloro-3-{5-methyl-3-[4-(2-pyrrolidin-1-yl-ethoxy)phenylamino]benzo[1,2,4]triazin-7-yl}phenol at 172 nM instilled per eye. In kind it is ADME, organism-based. Details: dose 172 nM, route ophthalmic. The note with it: in vivo, topical_or_ocular, 0.172 µM. In outline: as §1
Data set [23] is filed under the species Mus musculus. Kind of data set: AUC (0 to 24 hrs) in C57BL/6 mouse retina assessed as 4-chloro-3-{5-methyl-3-[4-(2-pyrrolidin-1-yl-ethoxy)phenylamino]benzo[1,2,4]triazin-7-yl}phenol at 172 nM instilled per eye. In kind it is ADME, organism-based. Details: time < 24 hr, dose 172 nM, route ophthalmic. The note with it: in vivo, topical_or_ocular, 0.172 µM. In a few lines: as §1

The species entered for data set [24] is Mus musculus. Nature of the data set: AUC (0 to 24 hrs) in C57BL/6 mouse cornea assessed as 4-chloro-3-{5-methyl-3-[4-(2-pyrrolidin-1-yl-ethoxy)phenylamino]benzo[1,2,4]triazin-7-yl}phenol at 172 nM instilled per eye. It counts as ADME, organism-based. Details: time < 24 hr, dose 172 nM, route ophthalmic. The note with it: in vivo, topical_or_ocular, 0.172 µM. In a few lines: as §1

The species entered for data set [25] is Mus musculus. Kind of data set: Tmax in C57BL/6 mouse plasma assessed as 4-chloro-3-{5-methyl-3-[4-(2-pyrrolidin-1-yl-ethoxy)phenylamino]benzo[1,2,4]triazin-7-yl}phenol at 172 nM instilled per eye. In kind it is ADME, organism-based. The note with it: in vivo, topical_or_ocular, 0.172 µM. In outline: as §1
The species named for data set [26] is Mus musculus. Nature of the data set: Cmax in C57BL/6 mouse plasma assessed as 4-chloro-3-{5-methyl-3-[4-(2-pyrrolidin-1-yl-ethoxy)phenylamino]benzo[1,2,4]triazin-7-yl}phenol at 172 nM instilled per eye. Details: dose 172 nM, route ophthalmic. The note with it: in vivo, topical_or_ocular, 0.172 µM. It counts as ADME, organism-based. In a few lines:
as §1

The subject of data set [27] is Mus musculus. Kind of data set: Reduction of bruch's membrane rupture in laser-induced choroidoal neovascularization in mouse administered topically at 0.61% w/v after 14 days relative to control. Details: scale not given: the % may be the effect or the level left. In kind it is functional. In a few lines:
(§2)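 Laser rupture of Bruch's membrane in female C57BL/6J mice aged 4–5 weeks, ketamine-anesthetized; only bubble-forming burns were counted. Eight mice/group got one 10 µL drop of vehicle, 0.61% or 1.83% w/v prodrug t.i.d., 4 h apart, with the fellow eye untreated; a fourth group had no treatment. On day 14, mice were perfused with fluorescein-dextran and CNV area was measured on choroidal flatmounts. Linear mixed model with Dunnett adjustment.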

The test system of data set [28] is Mus musculus. Nature of the data set: Reduction of bruch's membrane rupture in laser-induced choroidoal neovascularization in mouse administered topically at 1.83% w/v after 14 days relative to control. It counts as functional. Details: scale not given: the % may be the effect or the level left. In outline: as §2
Data set [29] concerns Mus musculus. Kind of data set: Reduction of VEGF-induced retinal leak in BALB/c mouse administered topically at 210 nM q.d. In kind it is functional. Details: scale not given: the % may be the effect or the level left.

As for `Cc1cc(-c2cc(OC(=O)c3ccccc3)ccc2Cl)cc2nnc(Nc3ccc(OCCN4CCCC4)cc3)nc12` [TG100-801], the IC50 in [1] was no less than 10 µM; in data set [2], no less than 10 µM; in data set [3], no less than 2.5 µM. Besides, in data set [4], the remaining at 1 h is greater than 90%. For the same molecule, the Stability in [5] was 288 ng/mL/h. Also, the Tmax at 0.172 µM in data set [6], in [9] and in [17] was 24 h throughout. Also, the highest concentration (Cmax) at 0.172 µM is 5.3 µM in data set [7], 27 µM in [10] and 3.7 µM in [18]. For the same molecule, the AUC(0-t) at 24 h, 0.172 µM in data set [8] came to 63000 ng·h/mL; in [16], 430000 ng·h/mL; in [19], 55000 ng·h/mL. In addition, the Tmax worked out at 24 h in the data set listed under Mus musculus [11], 7 h in the data set listed under Mus musculus [14], 24 h in the data set filed under Mus musculus [21] and 24 h in the data set filed under Mus musculus [25]. The Cmax is 29 µM in the data set listed under Mus musculus [12], 33 µM in the data set listed under Mus musculus [15], 2.4 µM in the data set filed under Mus musculus [22] and 0.005 µM in the data set filed under Mus musculus [26]. Also, the figures for the AUC in the data set filed under Mus musculus [13], in the data set filed under Mus musculus [23] and in the data set filed under Mus musculus [24] were 540000 ng·h/mL, 35000 ng·h/mL and 670000 ng·h/mL, respectively. In [20], this molecule yielded a concentration at 24 h of less than 1 ng/mL. In addition, the results for the Activity in the data set on Mus musculus [27], in the data set on Mus musculus [28] and with Mus musculus [29] were 46%, 35% and 100%, respectively.
For `Cc1cc(-c2cc(OC(=O)C(C)C)ccc2Cl)cc2nnc(Nc3ccc(OCCN4CCCC4)cc3)nc12`, the remaining at 1 h in [4] was found to be 50%.
Regarding `Cc1cc(-c2cc(OC(=O)c3cccnc3)ccc2Cl)cc2nnc(Nc3ccc(OCCN4CCCC4)cc3)nc12`, the remaining at 1 h in data set [4] was found to be 50%.
On the same count and under the same terms, the figure for `Cc1cc(-c2cc(OC(=O)CN)ccc2Cl)cc2nnc(Nc3ccc(OCCN4CCCC4)cc3)nc12` is less than 20%.
